Several values for one entry are separate records, joined by “and”; a condition that tells them apart may be missing. Equal entries are not always repeated. Entries after “also recorded” stand apart in the source; their conditions may differ.
Tests used:
CSF Aβ fragments = experiment: CSF Aβ fragments, sAβPPα and sAβPPβ after multiple doses; type: in vivo, human; conditions: healthy adults
Procedure, shortened: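 Healthy adults (18–55 y), randomized double-blind placebo-controlled, oral QD for 14 days, fasted on Days 1, 7, and 14. Lumbar-puncture CSF was taken on Day –3 (B8271004) or Day 0 (B8271001) and on Day 15, 24 h post last dose. Total Aβ was measured by DELFIA (LLOQ 391.0 pg/mL). Ln change from baseline was analysed by ANCOVA with treatment as a fixed effect and ln baseline as covariate, then converted to percent change versus pooled placebo with 2-sided 80% CI.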

CSF Aβ1–40 and Aβ1–42 = experiment: Population PK/PD model of CSF Aβ1–40 and Aβ1–42; design: species or system human; conditions: in approximately 50% of subjects, simulated
Procedure, shortened: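 Population PK/PD model built on pooled data from both studies: CSF Aβ at baseline plus one steady-state trough value. Indirect-response model in which plasma drug concentration lowers the Aβ production rate. Population PK parameters were fixed. CSF turnover rates were fixed at 0.084/h (Aβ1–40) and 0.12/h (Aβ1–42), taken from a separate serial-CSF study.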

[1] = ECG QTcF change in SAD and MAD studies; type: in vivo, human
pigmented C57BL/6J mice = conditions: long-term toxicology studies / 3 weeks of treatment in pigmented C57BL/6J mice; cited from earlier work
dogs = conditions: long-term toxicology / chronic dosing for up to 9 months; cited from earlier work
Aβ40 and Aβ42 = conditions: animal studies, subcutaneous administration; cited from earlier work
hERG = conditions: in vitro and in vivo preclinical safety and toxicology studies; cited from earlier work
CYP3A4/5 = conditions: in vitro experiments; ref data on file; cited from earlier work

## C[C@H]1C[C@H]2CSC(N)=N[C@@]2(c2nc(NC(=O)c3ccc(OC(F)F)cn3)cs2)CO1 [PF-06751979]
CSF Aβ fragments; 50 mg QD 14 days, B8271001
  CSF Aβ1–38 percent change from baseline to Day 15 (2-sided 80% CI): –58.4 (–61.34, –55.28) %
  CSF Aβ1–40 percent change from baseline to Day 15 (2-sided 80% CI): –70.2 (–74.20, –65.52) %
  CSF Aβ1–40 placebo-adjusted percent change from baseline to Day 15 (2-sided 80% CI): –68.1 (–75.87, –57.86) %
  CSF Aβ1–42 percent change from baseline to Day 15 (2-sided 80% CI): –71.9 (–74.97, –68.57) %
  CSF Aβ total percent change from baseline to Day 15 (2-sided 80% CI): –64.0 (–66.62, –61.25) %
  CSF Aβx-38 percent change from baseline to Day 15 (2-sided 80% CI): –60.2 (–63.42, –56.67) %
  CSF Aβx-40 percent change from baseline to Day 15 (2-sided 80% CI): –60.4 (–63.71, –56.76) %
  CSF Aβx-42 percent change from baseline to Day 15 (2-sided 80% CI): –64.3 (–67.21, –61.11) %
  CSF sAβPPα percent change from baseline to Day 15 (2-sided 80% CI): 48.4 (38.56, 58.98) %
  CSF sAβPPβ percent change from baseline to Day 15 (2-sided 80% CI): –70.6 (–72.23, –68.93) %
CSF Aβ fragments; 125 mg QD 14 days, B8271004
  CSF Aβ1–38 percent change from baseline to Day 15 (2-sided 80% CI): –80.3 (–81.51, –79.06) %
  CSF Aβ1–40 percent change from baseline to Day 15 (2-sided 80% CI): –85.5 (–86.45, –84.38) %
  CSF Aβ1–40 placebo-adjusted percent change from baseline to Day 15 (2-sided 80% CI): –83.8 (–85.65, –81.78) %
  CSF Aβ1–42 percent change from baseline to Day 15 (2-sided 80% CI): –86.4 (–87.40, –85.28) %
  CSF Aβ total percent change from baseline to Day 15 (2-sided 80% CI): –80.1 (–81.01, –79.18) %
  CSF Aβx-38 percent change from baseline to Day 15 (2-sided 80% CI): –82.0 (–83.18, –80.74) %
  CSF Aβx-40 percent change from baseline to Day 15 (2-sided 80% CI): –81.0 (–82.16, –79.76) %
  CSF Aβx-42 percent change from baseline to Day 15 (2-sided 80% CI): –81.9 (–82.76, –80.91) %
  CSF sAβPPα percent change from baseline to Day 15 (2-sided 80% CI): 58.7 (48.89, 69.05) %
  CSF sAβPPβ percent change from baseline to Day 15 (2-sided 80% CI): –81.3 (–82.21, –80.27) %
CSF Aβ fragments; 275 mg QD 14 days, B8271004
  CSF Aβ1–38 percent change from baseline to Day 15 (2-sided 80% CI): –87.9 (–88.82, –86.98) %
  CSF Aβ1–40 percent change from baseline to Day 15 (2-sided 80% CI): –92.9 (–93.54, –92.25) %
  CSF Aβ1–40 placebo-adjusted percent change from baseline to Day 15 (2-sided 80% CI): –92.1 (–93.15, –90.98) %
  CSF Aβ1–42 percent change from baseline to Day 15 (2-sided 80% CI): –93.6 (–94.22, –92.93) %
  CSF Aβ total percent change from baseline to Day 15 (2-sided 80% CI): –86.5 (–87.26, –85.74) %
  CSF Aβx-38 percent change from baseline to Day 15 (2-sided 80% CI): –90.1 (–90.91, –89.23) %
  CSF Aβx-40 percent change from baseline to Day 15 (2-sided 80% CI): –87.6 (–88.55, –86.62) %
  CSF Aβx-42 percent change from baseline to Day 15 (2-sided 80% CI): –86.6 (–87.43, –85.76) %
  CSF sAβPPα percent change from baseline to Day 15 (2-sided 80% CI): 81.7 (67.79, 96.85) %
  CSF sAβPPβ percent change from baseline to Day 15 (2-sided 80% CI): –84.3 (–85.28, –83.26) %
CSF Aβ fragments; 275 mg QD, 24 h after Day 14 dose
  Maximum observed (placebo-adjusted) reduction in CSF Aβ1–42: ~93% and 92.9%
CSF Aβ1–40 and Aβ1–42; 30 mg QD
  Predicted average reduction of CSF Aβ1–40 and Aβ1–42 at steady state: approximately 60%
CSF Aβ1–40 and Aβ1–42; 75 mg QD
  Predicted average reduction of CSF Aβ1–40 and Aβ1–42 at steady state: ~80%
CSF Aβ1–40 and Aβ1–42; 110 mg QD
  Predicted average reduction of CSF Aβ1–40 and Aβ1–42 at steady state: ~85%
[1]; 275 mg QD for 14 days, 90% CI: 4.5, 21.1
  Maximum placebo-adjusted mean QTcF change from baseline: 12.8 ms
[1]; single dose 540 mg, 90% CI: 7.6, 22.2
  Maximum placebo-adjusted mean QTcF change from baseline: 14.9 ms
Pigmented C57BL/6J mice
  Hair color (pigmentation) change: not observed; also recorded: did not reveal pigmentation changes
dogs
  Hair color (pigmentation) change: did not reveal any evidence of hair color change; also recorded: did not reveal pigmentation changes
Aβ40 and Aβ42
  Aβ40 and Aβ42 in the brain and CSF: robust reductions
hERG
  hERG inhibition: weak hERG inhibition
CYP3A4/5
  CYP3A4/5 inhibition: weak metabolism-dependent inhibitor

From paper PMC6839502 (Journal of Alzheimer's Disease, 2019)
